Converted amounts (≈) assume the structure as drawn.
Legend:
Candida albicans [1] = assay: Percent inhibition of transport of (Met)3 into Candida albicans H-317; assay type: functional; design: concentration or dose not given beside the values
Outline: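 H-317 cells grown in yeast nitrogen base with isoleucine (0.5%) as nitrogen source, washed, and prewarmed 10 min at 37 °C in 2% glucose. Cells were mixed with pH 3.5 citrate (10 mM)-KH2PO4 (10 mM) buffer containing labeled trimethionine (2.9×10^-5 M, 1 μCi/μmol). Analogue was added at 10-fold molar excess. Filtered samples were taken at 0, 1, 2, 3 and 4 min and counted by scintillation; rate was expressed as nmol/mg dry cells/min.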

Candida albicans [2] = assay: Minimum inhibitory concentration against the growth of Candida albicans H-317 strain; assay type: functional
Outline: (§1)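 Cells grown in yeast nitrogen base with ammonium sulfate (0.5%) as nitrogen source, 24-48 h at 37 °C. MIC is the lowest drug concentration producing 5% morphologically aberrant cells, scored by microscopy.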

Candida albicans [3] = assay: Minimum inhibitory concentration against the growth of Candida albicans 124 NIK strain; assay type: functional; outline: as §1
[4] = target: Chitin synthase 1 (Candida albicans) (UniProt P23316); assay: (§2) Concentration at which chitin synthetase is inhibited by 50%; assay type: functional
Sequence of Chitin synthase 1 (Candida albicans) (P23316 whole entry, looked up): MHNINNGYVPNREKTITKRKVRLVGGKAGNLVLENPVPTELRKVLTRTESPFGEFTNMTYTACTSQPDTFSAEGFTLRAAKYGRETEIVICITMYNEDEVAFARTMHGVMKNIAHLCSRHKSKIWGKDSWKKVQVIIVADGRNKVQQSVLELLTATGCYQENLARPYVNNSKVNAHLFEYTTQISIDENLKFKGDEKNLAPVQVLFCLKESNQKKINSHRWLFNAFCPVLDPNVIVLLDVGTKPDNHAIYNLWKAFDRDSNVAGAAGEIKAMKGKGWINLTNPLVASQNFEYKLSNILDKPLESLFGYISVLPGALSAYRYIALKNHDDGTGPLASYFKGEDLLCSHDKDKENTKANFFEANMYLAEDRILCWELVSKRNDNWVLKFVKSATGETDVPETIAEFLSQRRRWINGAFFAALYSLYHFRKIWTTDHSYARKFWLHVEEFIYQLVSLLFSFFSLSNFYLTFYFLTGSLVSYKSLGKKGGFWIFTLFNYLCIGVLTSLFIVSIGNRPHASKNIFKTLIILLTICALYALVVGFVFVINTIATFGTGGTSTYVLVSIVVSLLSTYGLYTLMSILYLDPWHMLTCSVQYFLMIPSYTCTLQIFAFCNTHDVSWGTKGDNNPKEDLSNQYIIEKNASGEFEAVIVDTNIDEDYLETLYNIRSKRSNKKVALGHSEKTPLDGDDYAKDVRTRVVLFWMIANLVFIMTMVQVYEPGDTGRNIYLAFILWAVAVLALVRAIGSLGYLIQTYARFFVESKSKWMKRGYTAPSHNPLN
Outline: (§3)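 Mixed membrane (particulate) fraction from C. albicans H-317 was the enzyme source. Chitin synthetase activity was measured with and without polyoxin compounds as incorporation of N-acetylglucosamine into chitin. ID50 is the concentration giving 50% inhibition.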

Candida albicans [5] = assay: Minimum inhibitory concentration against the growth of Candida albicans 124 strain; assay type: functional; outline: as §1
[6] = target: Chitin synthase 1 (Candida albicans) (UniProt P23316); assay: as §2; outline: as §3
Candida albicans [7] = assay: Percent inhibition of transport of (Leu)2 into Candida albicans H-317; assay type: functional; design: concentration or dose not given beside the values
Outline: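 H-317 cells grown in yeast nitrogen base with isoleucine (0.5%) as nitrogen source, harvested at 8×10^6 cells/mL, and washed. Cells in 2% glucose were warmed 10 min at 37 °C, then mixed with pH 5.5 citrate (10 mM)-KH2PO4 (10 mM) buffer containing labeled dileucine (5.6×10^-5 M, 44 μCi/μmol). Analogue was present at 10-fold molar excess. Samples were filtered at 0-4 min and counted; uptake rate was expressed as nmol/mg dry weight/min.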

Candida albicans [8] = assay: Compound was tested for hydrolysis by Candida albicans H-317 extract; (+) Indicates compound was hydrolyzed by C. albicans H-317 extract; assay type: functional
Outline: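 Cell extract of C. albicans H-317 (100 μL at 200 μg protein/mL) incubated at 37 °C with polyoxin compound (100 μL of 1 μg/mL) plus 300 μL water. Hydrolysis monitored by reversed-phase HPLC, absorbance at 254 nm.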

[9] = Candida albicans, read-out: MIC

NC(C(=O)O)[C@H]1O[C@@H](n2ccc(=O)[nH]c2=O)[C@H](O)[C@@H]1O (stereo partly drawn)
Inhibition (Candida albicans [1]): 3%
MIC (Candida albicans [2]; [9]): > 640 µg/mL
MIC (Candida albicans [3]; [9]): > 640 µg/mL
ID50 [4]: > 100 µg/mL
MIC (Candida albicans [5]; [9]): > 640 µg/mL

CCCCCCCCCCC(N)C(=O)NC(C(=O)O)[C@H]1O[C@@H](n2ccc(=O)[nH]c2=O)[C@H](O)[C@@H]1O (stereo partly drawn)
Inhibition (Candida albicans [1]): 0%
MIC (Candida albicans [2]; [9]): 80 µg/mL (≈ 165 µM)
MIC (Candida albicans [3]; [9]): 80 µg/mL (≈ 165 µM)
MIC (Candida albicans [5]; [9]): 40 µg/mL (≈ 82.6 µM)
ID50 [6]: 0.3 µg/mL (≈ 0.619 µM)
Inhibition (Candida albicans [7]): 87%

NC(=O)OCC(O)C(O)C(N)C(=O)NC(C(=O)O)[C@H]1O[C@@H](n2cc(C(=O)O)c(=O)[nH]c2=O)[C@H](O)[C@@H]1O (stereo partly drawn)
Inhibition (Candida albicans [1]): 10%
MIC (Candida albicans [2]; [9]): 640 µg/mL (≈ 1230 µM)
MIC (Candida albicans [3]; [9]): 320 µg/mL (≈ 614 µM)
MIC (Candida albicans [5]; [9]): 320 µg/mL (≈ 614 µM)
ID50 [6]: 2 µg/mL (≈ 3.84 µM)
Inhibition (Candida albicans [7]): 5%

CCCCCCC(N)C(=O)NC(C(=O)O)[C@H]1O[C@@H](n2ccc(=O)[nH]c2=O)[C@H](O)[C@@H]1O (stereo in doubt; 3a) [listing 1 of 2 here]
Inhibition (Candida albicans [1]): 6%
MIC (Candida albicans [2]; [9]): 160 µg/mL (≈ 373 µM)
MIC (Candida albicans [3]; [9]): 640 µg/mL (≈ 1490 µM)
MIC (Candida albicans [5]): 80 µg/mL (≈ 187 µM)
Inhibition (Candida albicans [7]): 71%

CCCCCCC(N)C(=O)NC(C(=O)O)[C@H]1O[C@@H](n2ccc(=O)[nH]c2=O)[C@H](O)[C@@H]1O (stereo in doubt; 3a) [listing 2 of 2 here]
Hydrolysis (Candida albicans [8]): (+)
ID50 [6]: 2 µg/mL (≈ 4.67 µM)

CCCCCCC(N)C(=O)NC(C(=O)O)[C@H]1O[C@@H](n2ccc(=O)[nH]c2=O)[C@H](O)[C@@H]1O (stereo in doubt; 3b) [listing 1 of 2 here]
Inhibition (Candida albicans [1]): 10%
MIC (Candida albicans [2]): >320 µg/mL
MIC (Candida albicans [3]): >320 µg/mL
MIC (Candida albicans [5]): >320 µg/mL
Inhibition (Candida albicans [7]): 14%

CCCCCCC(N)C(=O)NC(C(=O)O)[C@H]1O[C@@H](n2ccc(=O)[nH]c2=O)[C@H](O)[C@@H]1O (stereo in doubt; 3b) [listing 2 of 2 here]
ID50 [6]: > 50 µg/mL

CCCCCCCCCCCCCCC(N)C(=O)NC(C(=O)O)[C@H]1O[C@@H](n2ccc(=O)[nH]c2=O)[C@H](O)[C@@H]1O (stereo in doubt; 5a) [listing 1 of 2 here]
Inhibition (Candida albicans [7]): 56%

CCCCCCCCCCCCCCC(N)C(=O)NC(C(=O)O)[C@H]1O[C@@H](n2ccc(=O)[nH]c2=O)[C@H](O)[C@@H]1O (stereo in doubt; 5a) [listing 2 of 2 here]
ID50 [6]: > 100 µg/mL

CCCCCCCCCCCCCCC(N)C(=O)NC(C(=O)O)[C@H]1O[C@@H](n2ccc(=O)[nH]c2=O)[C@H](O)[C@@H]1O (stereo in doubt; 5b) [listing 1 of 2 here]
Inhibition (Candida albicans [1]): 10%
MIC (Candida albicans [2]; [9]): > 320 µg/mL
MIC (Candida albicans [3]; [9]): > 320 µg/mL
MIC (Candida albicans [5]; [9]): > 320 µg/mL
Inhibition (Candida albicans [7]): 83%

CCCCCCCCCCCCCCC(N)C(=O)NC(C(=O)O)[C@H]1O[C@@H](n2ccc(=O)[nH]c2=O)[C@H](O)[C@@H]1O (stereo in doubt; 5b) [listing 2 of 2 here]
ID50 [6]: 10 µg/mL (≈ 18.5 µM)

Source: ChEMBL document CHEMBL1124064, “Synthesis and anticandidal properties of polyoxin L analogues containing alpha-amino fatty acids” (1988)
